Activity calls are given as the source filed them. The calls are words filed in the database; no cut-off is given here.
Assays:
[1] = Cytotoxicity against human SH-SY5Y cells assessed as cell viability at 1 uM after 48 hrs by MTT assay; format: functional; conditions: read-out: Activity
Procedure, shortened: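 SH-SY5Y cells in 24-well plates were treated 48 h with 1 μM compound. They were washed in Locke's solution (10 mM HEPES pH 7.6) and given MTT 250 μg/mL for 1 h at 37 °C. Formazan was dissolved in isopropanol/0.1 M HCl and read at 570 nm. Result is % viable cells, 8-12 determinations from 3 experiments.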

[2] = Cytotoxicity against human SH-SY5Y cells assessed as reduction in cell viability after 48 hrs by MTT assay; format: functional, cell-based
Procedure, shortened: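 SH-SY5Y cells were exposed 48 h across a concentration range, then given MTT 250 μg/mL in Locke's solution for 1 h at 37 °C. Formazan was dissolved in isopropanol/0.1 M HCl and absorbance read at 570 nm. IC50 was taken from concentration-response curves; 8-12 determinations from 3 experiments.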

[3] = Cell cycle arrest in human SH-SY5Y cells assessed as accumulation at G2/M phase at IC50 after 16 hrs by flow cytometry (reference value: 18.5 %); format: functional, cell-based
Procedure, shortened: (§1)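 SH-SY5Y neuroblastoma cells were kept in 50% DMEM/50% F-12 with 10% FBS and 2 mM L-glutamine. Cells were exposed 16 h to vehicle or compound, washed in PBS and fixed in 70% EtOH at -20 °C. They were then treated with RNAse 100 μg/mL for 1 h at 37 °C and stained with 25 μg/mL propidium iodide plus 5 mM EDTA for 30 min at 4 °C in the dark. DNA content was read by flow cytometry; 3 experiments.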

[4] = Cell cycle arrest in human SH-SY5Y cells assessed as accumulation at S phase at IC50 after 16 hrs by flow cytometry (reference value: 10.6 %); format: functional, cell-based; procedure, shortened: as §1
[5] = Cell cycle arrest in human SH-SY5Y cells assessed as accumulation at G0G1 phase at IC50 after 16 hrs by flow cytometry (reference value: 70.2 %); format: functional, cell-based; procedure, shortened: as §1
[6] = Cell cycle arrest in human SH-SY5Y cells assessed as accumulation at G0G1 phase at 3 times IC50 after 16 hrs by flow cytometry (reference value: 70.2 %); format: functional, cell-based; procedure, shortened: as §1
[7] = Cell cycle arrest in human SH-SY5Y cells assessed as accumulation at S phase at 3 times IC50 after 16 hrs by flow cytometry (reference value: 10.6 %); format: functional, cell-based; procedure, shortened: as §1
[8] = Cell cycle arrest in human SH-SY5Y cells assessed as accumulation at G2/M phase at 3 times IC50 after 16 hrs by flow cytometry (reference value: 18.5 %); format: functional, cell-based; procedure, shortened: as §1
[9] = Metabolic stability in human liver microsomes assessed as peak area after 60 mins by LC-UV analysis; format: ADME; conditions: read-out: Stability
Procedure, shortened: (§2)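 Human liver microsomes were incubated with compound alone, with NADPH, with NADPH+GSH (60 min; phase I), or with UDPGA (30 min; phase II). Extracts were analysed by LC-UV, and remaining substrate is reported as peak area % relative to controls without microsomes.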

[10] = Metabolic stability in human liver microsomes assessed as peak area after 60 mins by LC-UV analysis in presence of NADPH; format: ADME; conditions: read-out: Stability; procedure, shortened: as §2
[11] = Metabolic stability in human liver microsomes assessed as peak area after 60 mins by LC-UV analysis in presence of NADPH and GSH; format: ADME; conditions: read-out: Stability; procedure, shortened: as §2
[12] = Metabolic stability in human liver microsomes assessed as peak area after 30 mins by LC-UV analysis in presence of NADPH and UDPGA; format: ADME; conditions: read-out: Stability; procedure, shortened: as §2
Tubulin (Homo sapiens) [13] = target: T1, Tubulin (Homo sapiens) (UniProt P68371+Q9H4B7+P0DPH7+P68366+Q13509+Q71U36+P04350+Q3ZCM7+P07437+P68363+Q9BQE3+Q6PEY2+Q13885+Q9BVA1+Q9BUF5); assay: Inhibition of tubulin polymerization in human SH-SY5Y cells at 3 times IC50 after 16 hrs by Western blot analysis; format: cell-based
Tubulin (Homo sapiens) [14] = target: T1, Tubulin (Homo sapiens); assay: Inhibition of tubulin polymerization in human SH-SY5Y cells at 1 to 3 times IC50 after 16 hrs by immunocytochemistry; format: cell-based
Tubulin = assay: (§3) Inhibition of tubulin (unknown origin) polymerization by fluorescence assay; format: protein-complex assay, Homo sapiens
Procedure, shortened: (§4)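 Fluorescence-based kit assay. Tubulin was taken up in ice-cold buffer (80 mM PIPES, 2 mM MgCl2, 0.5 mM EGTA, 1 mM GTP, 20% glycerol) and added to wells containing compound or vehicle.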

Tubulin (Homo sapiens) [15] = target: T1, Tubulin (Homo sapiens); assay: Displacement of [3H]colchicine from tubulin (unknown origin) at 1 uM after 30 mins by beta-counting; format: protein-complex assay
Procedure, shortened: (§5)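 It was preincubated 30 min at 37 °C with test compound at 1 or 10 μM, then given 0.2 μCi [3H]colchicine for 1 h at 37 °C. Samples were stopped with ice-cold water, filtered on nitrocellulose and counted by β-counter. Results are % inhibition, ≥7 replicates from 3 experiments.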

Tubulin (Homo sapiens) [16] = target: T1, Tubulin (Homo sapiens); assay: Displacement of [3H]colchicine from tubulin (unknown origin) at 10 uM after 30 mins by beta-counting; format: protein-complex assay; procedure, shortened: as §5
Tubulin (Homo sapiens) [17] = target: T1, Tubulin (Homo sapiens); assay: as §3; format: protein-complex assay; procedure, shortened: as §4

Question: Which viability at 1 µM [1] does the source give for `COc1cc2c(cc1OC)N(C)C(=O)CN=C2c1cc(OC)c(OC)c(OC)c1` here?
Answer: The viability at 1 µM was 105%.

Question: With `COc1cc2c(cc1OC)C(c1cc(OC)c(OC)c(OC)c1)=NCC(=O)N2` as the compound, how does the viability at 1 µM [1] read?
Answer: Its viability at 1 µM is 102%.

Question: Which results are given for `COc1ccc2c(c1)C(c1cc(OC)c(OC)c(OC)c1)=NCC(=O)N2`?
Answer: viability at 1 µM [1]: 33.9%; IC50 [2]: 256 nM

Question: Which viability at 1 µM [1] does the source give for `COc1ccc(/C=C\c2cc(OC)c(OC)c(OC)c2)cc1O` [COMBRETASTATIN A4] here?
Answer: Its viability at 1 µM is 33.4%.

Question: And the IC50 [2]?
Answer: The IC50 was 2.7 nM.

Question: And the Activity [3]?
Answer: The Activity was 38.4%.

Question: And the Activity [4]?
Answer: The Activity was 10%.

Question: What about the Activity [5] of the same compound?
Answer: Its Activity is 51.1%.

Question: And the Activity [6]?
Answer: Its Activity is 52.7%.

Question: And the Activity [7]?
Answer: Its Activity is 11.4%.

Question: What about the Activity [8] of the same compound?
Answer: The Activity was 35.4%.

Question: What about the remaining at 1 h [9] of the same compound?
Answer: Its remaining at 1 h is 100%.

Question: What about the remaining at 1 h [10] of the same compound?
Answer: The remaining at 1 h was 75%.

Question: What about the remaining at 1 h [11] of the same compound?
Answer: Its remaining at 1 h is 67%.

Question: What about the remaining at 0.5 h [12] of the same compound?
Answer: The remaining at 0.5 h was 39%.

Question: With `COc1ccc2c(c1O)NC(=O)CN=C2c1cc(OC)c(OC)c(OC)c1` as the compound, how does the viability at 1 µM [1] read?
Answer: The viability at 1 µM was 27.5%.

Question: And the IC50 [2]?
Answer: Its IC50 is 3.9 nM.

Question: What about the inhibition (Tubulin (Homo sapiens) [13]) of the same compound?
Answer: Its inhibition is “Active”.

Question: And the inhibition (Tubulin (Homo sapiens) [14])?
Answer: Its inhibition is “Active”.

Question: And the IC50 (Tubulin)?
Answer: Its IC50 is 1300 nM.

Question: And the Activity [3]?
Answer: Its Activity is 33%.

Question: And the Activity [4]?
Answer: Its Activity is 18.9%.

Question: And the inhibition (Tubulin (Homo sapiens) [15])?
Answer: Its inhibition is 48%.

Question: And the inhibition (Tubulin (Homo sapiens) [16])?
Answer: The inhibition was 80%.

Question: And the Activity [5]?
Answer: Its Activity is 48%.

Question: What about the Activity [6] of the same compound?
Answer: Its Activity is 47.5%.

Question: And the Activity [7]?
Answer: The Activity was 17.9%.

Question: And the Activity [8]?
Answer: Its Activity is 34.4%.

Question: And the remaining at 1 h [9]?
Answer: Its remaining at 1 h is 95%.

Question: And the remaining at 1 h [10]?
Answer: The remaining at 1 h was 96%.

Question: And the remaining at 1 h [11]?
Answer: Its remaining at 1 h is 97%.

Question: And the remaining at 0.5 h [12]?
Answer: Its remaining at 0.5 h is 92%.

Question: With `COc1cc(C2=NCC(=O)N3COc4c(OC)ccc2c43)cc(OC)c1OC` as the compound, how does the viability at 1 µM [1] read?
Answer: Its viability at 1 µM is 95.2%.

Question: Which viability at 1 µM [1] does the source give for `COc1cc(C2=NCC(=O)N(C)c3c2ccc(OC)c3OC)cc(OC)c1OC` here?
Answer: The viability at 1 µM was 76.4%.

Question: With `COc1cc(C2=NCC(=O)Nc3c2ccc(OC)c3OC)cc(OC)c1OC` as the compound, how does the viability at 1 µM [1] read?
Answer: Its viability at 1 µM is 46.8%.

Question: What about the IC50 [2] of the same compound?
Answer: Its IC50 is 90.3 nM.

Question: Which results are given for `COc1ccc2c(c1)N(C)C(=O)CN=C2c1cc(OC)c(OC)c(OC)c1`?
Answer: viability at 1 µM [1]: 32.9%; IC50 [2]: 280 nM

Question: For `COc1cc(C2=NCC(=O)Nc3cc4c(cc32)OCO4)cc(OC)c1OC`, which viability at 1 µM [1] is on record?
Answer: Its viability at 1 µM is 35.1%.

Question: And the IC50 [2]?
Answer: The IC50 was 71 nM.

Question: And the inhibition (Tubulin (Homo sapiens) [13])?
Answer: Its inhibition is “Active”.

Question: And the inhibition (Tubulin (Homo sapiens) [14])?
Answer: Its inhibition is “Active”.

Question: And the inhibition (Tubulin (Homo sapiens) [17])?
Answer: Its inhibition is “Dose-dependent effect”.

Question: And the IC50 (Tubulin)?
Answer: Its IC50 is 13600 nM.

Question: What about the Activity [3] of the same compound?
Answer: Its Activity is 38.1%.

Question: And the Activity [4]?
Answer: Its Activity is 12.6%.

Question: What about the Activity [5] of the same compound?
Answer: The Activity was 49.1%.

Question: What about the Activity [6] of the same compound?
Answer: Its Activity is 49.3%.

Question: And the Activity [7]?
Answer: The Activity was 12.6%.

Question: What about the Activity [8] of the same compound?
Answer: Its Activity is 37.7%.

Question: Which viability at 1 µM [1] does the source give for `COc1ccc2c(c1)NC(=O)CN=C2c1cc(OC)c(OC)c(OC)c1` here?
Answer: The viability at 1 µM was 24.7%.

Question: What about the IC50 [2] of the same compound?
Answer: Its IC50 is 25.1 nM.

Question: And the inhibition (Tubulin (Homo sapiens) [13])?
Answer: Its inhibition is “Active”.

Question: And the inhibition (Tubulin (Homo sapiens) [14])?
Answer: Its inhibition is “Active”.

Question: And the inhibition (Tubulin (Homo sapiens) [17])?
Answer: Its inhibition is “Dose-dependent effect”.

Question: And the IC50 (Tubulin)?
Answer: The IC50 was 9000 nM.

Question: And the Activity [3]?
Answer: The Activity was 34.6%.

Question: And the Activity [4]?
Answer: The Activity was 2.1%.

Question: And the Activity [5]?
Answer: Its Activity is 45.5%.

Question: And the Activity [6]?
Answer: Its Activity is 45.5%.

Question: And the Activity [7]?
Answer: Its Activity is 19.3%.

Question: What about the Activity [8] of the same compound?
Answer: Its Activity is 35%.

Question: For `COc1ccc2c(c1)C(c1cc(OC)c(OC)c(OC)c1)=NCC(=O)N2C`, which viability at 1 µM [1] is on record?
Answer: The viability at 1 µM was 44.4%.

Question: What about the IC50 [2] of the same compound?
Answer: Its IC50 is 862 nM.

Question: With `COc1cc(C2=NCC(=O)N(C)c3cc4c(cc32)OCO4)cc(OC)c1OC` as the compound, how does the viability at 1 µM [1] read?
Answer: Its viability at 1 µM is 46.4%.

Question: Which viability at 1 µM [1] does the source give for `COc1cc2c(cc1O)C(c1cc(OC)c(OC)c(OC)c1)=NCC(=O)N2` here?
Answer: The viability at 1 µM was 64.8%.

Question: And the IC50 [2]?
Answer: The IC50 was 415 nM.
